Here are results for 7 compounds from ChEMBL document CHEMBL1157029, “Synthesis, characterization and in vitro pharmacology of novel pregabalin derivatives” (Eur J Med Chem, 2010).

For experiment [1], the species on record is Rattus norvegicus. The experiment in a line: Inhibition of [3H]gabapentin binding to voltage gated calcium channel alpha2delta from rat cerebral cortex at 10 uM by scintillation counting. Type of experiment: tissue-based. Put shortly:
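Single test concentration, in duplicate. Membranes were incubated 60 min at 22 °C with 10 nM [3H]gabapentin in 10 mM Hepes/Tris pH 7.4. Nonspecific binding was defined with excess unlabelled gabapentin, and filters were counted by scintillation. Compound came from DMSO stock with a final 100-fold dilution in the well. Result given as % inhibition of control specific binding.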

Experiment [2] is described as follows: Displacement of [3H]gabapentin binding to voltage gated calcium channel alpha2delta from rat cerebral cortex by scintillation counting. Type of experiment: tissue-based. Put shortly:
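Membranes were incubated 60 min at 22 °C with 10 nM [3H]gabapentin ± test compound in 10 mM Hepes/Tris pH 7.4. Nonspecific binding was taken with excess unlabelled gabapentin. Filter-bound radioactivity was counted by scintillation. Compounds were diluted from DMSO stocks, 100-fold into the well. Duplicates. IC50 came from a competition curve of specific binding; gabapentin was the reference in each run.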
On the technique in general: In a radioligand displacement assay an active substance lowers the binding of a labelled ligand.

Take `CC(C)C[C@H](CN)CC(=O)NCCc1c[nH]c2ccccc12`: in experiment [1], the inhibition is 18%. Still for that read-out and setting: with `CC(C)C[C@H](CN)CC(=O)O` the figure was 92%; with `CC(C)C[C@H](CN)CC(=O)N[C@@H]1C(O)O[C@H](CO)[C@@H](O)[C@@H]1O` (some centres undefined), 14%.

For the compound `CC(C)C[C@H](CN)CC(=O)NCCc1c[nH]c2ccc(O)cc12`, in experiment [1], the inhibition is 51%. In addition, in experiment [2], the IC50 is 13 µM and the Ki is 11 µM. With `CC(C)C[C@H](CN)CC(=O)N[C@H]1C(O)O[C@H](CO)[C@@H](O)[C@@H]1O` (some centres undefined), the inhibition in experiment [1] turned out to be 18%.

Consider `CC(C)C[C@H](CN)CC(=O)N[C@H]1C(O)O[C@H](CO)[C@H](O)[C@@H]1O` (some centres undefined), for which the inhibition in experiment [1] is 9%. Regarding `CC(C)C[C@H](CN)CC(=O)N[C@@H]1O[C@H](CO)[C@@H](O)[C@H](O)[C@H]1O`, in experiment [1], the inhibition turned out to be 17%.

For orientation: inhibition means the relative decrease from the control value, in per cent. One may read the IC50 as the midpoint of a concentration-inhibition curve. One may read the Ki as the equilibrium dissociation constant of an inhibitor or competing ligand from its target.
